Measurements published in ChEMBL document CHEMBL1153644, “Synthesis and analgesic and anti-inflammatory activities 6-substituted-3(2H)-pyridazinone-2-acetyl-2-(p-substituted/nonsubstituted benzal)hydrazone derivatives” (Eur J Med Chem, 2009).

What was measured:
Mus musculus [1] = assay: Gastrointestinal toxicity in Swiss albino mouse assessed as ulcerogenic effect at 100 mg/kg, po; type: organism-based; parameters: dose 100 mg/kg, route oral; details: in vivo
Procedure, shortened: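 Male Swiss albino mice (20–25 g), food withdrawn one day before with water allowed, at least six per group. Dosed orally as a suspension in distilled water with 0.5% CMC; controls got vehicle. Taken from the p-benzoquinone writhing test (i.p. 2.5% PBQ 60 min post-dose), then killed under deep ether anesthesia. Stomachs were opened along the great curvature and checked under a dissecting microscope for lesions or bleeding; scored as ulcerated/total animals.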

Mus musculus [2] = assay: Analgesic activity in Swiss albino mouse assessed as inhibition of para-benzoquinone-induced abdominal writhing response at 100 mg/kg, po administered 60 mins prior to para-benzoquinone challenge measured after 15 mins; type: functional, Abdomen; parameters: scale not given: the % may be the effect or the level left
Procedure, shortened: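 Male Swiss albino mice (20–25 g) were fasted overnight with water allowed, at least 6 per group. Oral dosing used a 0.5% CMC suspension, and vehicle was given to controls. Then 0.1 ml/10 g of 2.5% (v/v) p-benzoquinone was injected i.p. Writhings were counted for 15 min, starting 5 min after injection. Inhibition is expressed as % of control, mean ± SEM, ANOVA/Student–Newman–Keuls.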

Mus musculus [3] = assay: Antiinflammatory activity in Swiss albino mouse assessed as inhibition of carrageenan-induced paw edema at 10 mg/kg, po administered before 60 mins of carrageenan-challenge measured after 270 mins; type: functional
Procedure, shortened: (§1)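 Fasted male Swiss albino mice (20–25 g), n≥6, were dosed orally in 0.5% CMC suspension, with vehicle for controls. Carrageenan (0.5 mg/25 μl in saline) was injected subplantar into the right hind paw and saline into the left. The right–left footpad thickness difference was measured by dial caliper every 90 min over 6 h. Inhibition was calculated versus control, mean ± SEM.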

Mus musculus [4] = assay: Antiinflammatory activity in Swiss albino mouse assessed as inhibition of carrageenan-induced paw edema at 10 mg/kg, po administered before 60 mins of carrageenan-challenge measured after 360 mins; type: functional; procedure, shortened: as §1
Mus musculus [5] = assay: Antiinflammatory activity in Swiss albino mouse assessed as inhibition of carrageenan-induced paw edema at 10 mg/kg, po administered before 60 mins of carrageenan-challenge measured after 180 mins; type: functional; procedure, shortened: as §1
Mus musculus [6] = assay: Antiinflammatory activity in Swiss albino mouse assessed as inhibition of carrageenan-induced paw edema at 10 mg/kg, po administered before 60 mins of carrageenan-challenge measured after 90 mins; type: functional; procedure, shortened: as §1

SMILES	Activity (Mus musculus [1])	further results
Cc1ccc(/C=N/NC(=O)Cn2nc(N3CCN(c4cccc(Cl)c4)CC3)ccc2=O)cc1	Non-toxic	–
COc1ccc(/C=N/NC(=O)Cn2nc(N3CCN(c4ccc(Cl)cc4)CC3)ccc2=O)cc1	Non-toxic	–
COc1ccc(/C=N/NC(=O)Cn2nc(N3CCN(c4ccccn4)CC3)ccc2=O)cc1	Non-toxic	–
COc1ccc(/C=N/NC(=O)Cn2nc(N3CCN(c4cccc(Cl)c4)CC3)ccc2=O)cc1	Non-toxic	–
Cc1ccc(/C=N/NC(=O)Cn2nc(N3CCN(c4ccccn4)CC3)ccc2=O)cc1	Non-toxic	–
Cc1ccc(/C=N/NC(=O)Cn2nc(N3CCN(c4ccc(Cl)cc4)CC3)ccc2=O)cc1	Non-toxic	–
CC(=O)Oc1ccccc1C(=O)O [ASPIRIN]	Toxic	Activity (Mus musculus [2]): 48.7%
COc1ccc2c(c1)c(CC(=O)O)c(C)n2C(=O)c1ccc(Cl)cc1 [INDOMETHACIN]	Toxic	inhibition in vivo at 10 mg/kg (Mus musculus [3]): 37.4%; inhibition in vivo at 10 mg/kg (Mus musculus [4]): 40.4%; inhibition in vivo at 10 mg/kg (Mus musculus [5]): 32.8%; inhibition in vivo at 10 mg/kg (Mus musculus [6]): 34.4%
